Test results from ChEMBL document CHEMBL4699498 (J Med Chem, 2020).
The source made the active and inactive calls.

Legend:
CAPAN-1 = assay: Potentiation of cisplatin induced antitumor activity against CAPAN-1 cells xenografted in Balb/c mouse administered intraperitoneally once daily for 5 days; format: functional; conditions: dose mg/kg 25-50, time 5.0 day
Summary of the method: (§1)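 Male BALB/c nude mice carried Capan-1 xenografts (5×10^6 cells s.c.), randomized at ~150 mm³ (6 per group). Treatment was 25 or 50 mg/kg intraperitoneally or 100 mg/kg by oral gavage, once daily on days 0-4. Cisplatin 6 mg/kg in saline was given intraperitoneally on day 2, 45 min after the partner drug. Tumor volume and body weight were measured 2-3 times weekly.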

[1] = Acute toxicity in Balb/c mouse xenografted with CAPAN-1 cells assessed as mean weight loss at 25 mg/kg, ip qd administered for 5 days in presence of cisplatin measured on day 10 relative to control; format: organism-based; conditions: in vivo, 120 h, time 5 day; summary of the method: as §1
MDA-MB-436 = assay: Induction of DNA damage in human MDA-MB-436 cells assessed as increase in gammaH2AX foci formation incubated for 24 hrs by Western blot analysis; format: functional, cell-based; conditions: dose microM 0.1-10, time 24.0 hrs
Summary of the method: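 MDA-MB-436 (BRCA1-/-) or Capan-1 (BRCA2-/-) cells were treated 24 h at the indicated concentrations. Lysis was in RIPA buffer with protease inhibitors, and 20-30 μg protein was run on SDS-PAGE. Blots were probed for γH2AX, with β-tubulin as the loading control, and detected by ECL.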

[2] = target: T1, Protein cereblon/Poly [ADP-ribose] polymerase 1 (Homo sapiens, UniProt P09874+Q96SW2); assay: Protac activity at CRBN/PARP1 in human MDA-MB-436 cells assessed as induction of PARP1 degradation at 30 nM measured after 2 hrs by Western blot analysis
Target sequence in this assay (P09874 2-1014 limits assumed): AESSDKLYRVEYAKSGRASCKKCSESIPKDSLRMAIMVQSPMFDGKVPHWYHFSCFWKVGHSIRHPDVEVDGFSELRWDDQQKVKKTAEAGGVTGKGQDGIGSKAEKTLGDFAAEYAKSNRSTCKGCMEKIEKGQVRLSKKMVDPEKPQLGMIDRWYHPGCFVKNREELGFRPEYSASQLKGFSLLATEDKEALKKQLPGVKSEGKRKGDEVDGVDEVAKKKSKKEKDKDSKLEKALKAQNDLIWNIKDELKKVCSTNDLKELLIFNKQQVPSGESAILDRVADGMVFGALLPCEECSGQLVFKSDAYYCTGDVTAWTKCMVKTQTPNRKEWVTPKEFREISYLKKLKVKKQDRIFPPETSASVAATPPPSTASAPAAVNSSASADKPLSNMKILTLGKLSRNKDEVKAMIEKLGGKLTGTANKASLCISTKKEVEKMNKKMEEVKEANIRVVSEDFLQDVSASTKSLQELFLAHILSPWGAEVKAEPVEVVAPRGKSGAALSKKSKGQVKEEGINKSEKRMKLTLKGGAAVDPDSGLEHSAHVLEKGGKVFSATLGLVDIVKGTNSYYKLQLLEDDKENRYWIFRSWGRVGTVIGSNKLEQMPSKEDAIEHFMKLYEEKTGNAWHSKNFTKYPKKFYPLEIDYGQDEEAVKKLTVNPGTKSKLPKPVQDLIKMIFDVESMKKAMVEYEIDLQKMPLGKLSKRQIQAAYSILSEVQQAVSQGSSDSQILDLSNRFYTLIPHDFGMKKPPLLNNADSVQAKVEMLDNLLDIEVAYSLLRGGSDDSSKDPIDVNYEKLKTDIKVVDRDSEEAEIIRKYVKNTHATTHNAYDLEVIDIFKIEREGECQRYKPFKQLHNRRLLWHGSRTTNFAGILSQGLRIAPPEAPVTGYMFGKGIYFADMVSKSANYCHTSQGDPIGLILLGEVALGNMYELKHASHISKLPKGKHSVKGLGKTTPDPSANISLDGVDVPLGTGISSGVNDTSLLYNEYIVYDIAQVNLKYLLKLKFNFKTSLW
Target sequence in this assay (Q96SW2 whole entry partner): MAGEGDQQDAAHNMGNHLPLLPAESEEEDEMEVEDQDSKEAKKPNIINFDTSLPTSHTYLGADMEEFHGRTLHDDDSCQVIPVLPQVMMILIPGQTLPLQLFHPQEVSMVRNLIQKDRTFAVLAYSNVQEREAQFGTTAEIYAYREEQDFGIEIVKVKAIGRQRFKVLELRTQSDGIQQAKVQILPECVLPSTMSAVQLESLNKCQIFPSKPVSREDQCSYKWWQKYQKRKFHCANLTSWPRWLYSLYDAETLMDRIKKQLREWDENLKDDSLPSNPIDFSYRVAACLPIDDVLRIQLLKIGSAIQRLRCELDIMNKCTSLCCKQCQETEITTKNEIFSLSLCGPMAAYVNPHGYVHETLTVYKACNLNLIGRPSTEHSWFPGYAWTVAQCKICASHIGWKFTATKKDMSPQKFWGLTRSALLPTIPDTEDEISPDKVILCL

[3] = target: T1, Protein cereblon/Poly [ADP-ribose] polymerase 1; assay: Protac activity at CRBN/PARP1 in human MDA-MB-436 cells assessed as induction of PARP1 degradation at 30 nM incubated for 24 hrs in presence of 0.1 to 1 uM CRBN ligand pomalidomide by Western blot analysis
Target sequence in this assay (P09874 2-1014 limits assumed): as the sequence (P09874 2-1014 limits assumed) above
Target sequence in this assay (Q96SW2 whole entry partner): as the sequence (Q96SW2 whole entry partner) above

[4] = target: T1, Protein cereblon/Poly [ADP-ribose] polymerase 1; assay: Protac activity at CRBN/PARP1 in human CAPAN-1 cells assessed as induction of PARP1 degradation at 100 nM measured after 6 hrs by Western blot analysis; format: cell-based
Summary of the method: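 Capan-1 cells were treated with 100 nM over a time course. PARP1 was measured by western blot and normalized to β-tubulin.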
Target sequence in this assay (P09874 2-1014 limits assumed): as the sequence (P09874 2-1014 limits assumed) above
Target sequence in this assay (Q96SW2 whole entry partner): as the sequence (Q96SW2 whole entry partner) above

[5] = target: T1, Protein cereblon/Poly [ADP-ribose] polymerase 1; assay: Protac activity at CRBN/PARP1 in human Capan1 cells assessed as PARP1 protein degradation at 1 to 10 nM incubated for 24 hrs by western blot analysis; format: cell-based; conditions: CAPAN-1, dose nM 1-10, time 24.0 hrs
Summary of the method: (§2)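 Capan-1 cells were treated 24 h (1-1000 nM, or a wider dose range for DC50). Lysis was in RIPA buffer with protease inhibitors, and 20-30 μg protein was blotted. PARP1 was normalized to β-tubulin and to DMSO control, quantified by densitometry. DC50 came from two independent experiments.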
Target sequence in this assay (P09874 2-1014 limits assumed): as the sequence (P09874 2-1014 limits assumed) above
Target sequence in this assay (Q96SW2 whole entry partner): as the sequence (Q96SW2 whole entry partner) above

[6] = target: T1, Protein cereblon/Poly [ADP-ribose] polymerase 1; assay: Protac activity at CRBN/PARP1 in human MDA-MB-436 cells assessed as induction of PARP1 degradation at 30 nM incubated for 24 hrs in presence of NEDD8-activating E1 enzyme inhibitor MLN4924 by Western blot analysis
Target sequence in this assay (P09874 2-1014 limits assumed): as the sequence (P09874 2-1014 limits assumed) above
Target sequence in this assay (Q96SW2 whole entry partner): as the sequence (Q96SW2 whole entry partner) above

[7] = Acute toxicity in Balb/c mouse assessed as lethality at 25 to 50 mg/kg, ip administered 5 times a week for 3 weeks; format: organism-based; conditions: in vivo, 504 h
Summary of the method: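 Male BALB/c nude mice (5–6 weeks) received 5×10^6 Capan-1 cells s.c. in the right armpit. At a mean tumour volume of about 150 mm³, mice were randomised by tumour volume and body weight, 6 per group. Dosing was i.p. in 5% DMSO/20% PEG400/10% Cremophor EL/65% saline, once daily five times per week for 3 weeks. Body weight was measured 2–3 times weekly.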

SW-620 = assay: Potentiation of TMZ induced antitumor activity against SW-620 cells xenografted in Balb/c mouse assessed as tumor growth suppression at 10 mg/kg, po qd administered for 5 days; format: functional, organism-based; conditions: time 5.0 day
Summary of the method: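 Male BALB/c nude mice carried SW620 xenografts (6×10^6 cells s.c.), randomized at ~150 mm³ (6 per group). TMZ 50 mg/kg was given orally once daily on days 0-4, 45 min after the partner drug. Partners were 5 or 10 mg/kg intraperitoneally or 10 mg/kg by oral gavage, daily for 5 days. Vehicle was 5% DMSO/20% PEG400/10% Cremophor EL/65% saline. Tumor volume and body weight were recorded 2-3 times weekly.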

[8] = target: T1, Protein cereblon/Poly [ADP-ribose] polymerase 1; assay: Protac activity at CRBN/PARP1 in human SW-620 cells assessed as induction of PARP1 degradation at 30 nM measured within 1 hr by Western blot analysis; format: cell-based; conditions: time hrs <=1
Summary of the method: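 Time course at 30 nM in MDA-MB-436 or SW620 cells; PARP1 immunoblotted at successive time points, β-tubulin as loading control.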
Target sequence in this assay (P09874 2-1014 limits assumed): as the sequence (P09874 2-1014 limits assumed) above
Target sequence in this assay (Q96SW2 whole entry partner): as the sequence (Q96SW2 whole entry partner) above

[9] = target: T1, Protein cereblon/Poly [ADP-ribose] polymerase 1; assay: Protac activity at CRBN/PARP1 in human Capan1 cells assessed as induction of PARP1 degradation at 1 to 1000 nM incubated for 24 hrs by Western blot analysis; format: cell-based; conditions: CAPAN-1, dose nM 1-1000, time 24.0 hrs; summary of the method: as §2
HCC1937 = assay: Antiproliferation activity against human HCC1937 assessed as cell growth inhibition incubated for 7 days by CCK-8 assay; format: functional, cell-based; conditions: time 7.0 day
Summary of the method: (§3)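 Cells were sub-cultured at least twice and seeded for 24 h before dosing. Compounds came from 10 mM DMSO stocks, given as 10 points of 3-fold serial dilution starting at 10-20 μM. Incubation was about 7 days (Capan-1 13 days) at 37 °C, 5% CO2. Read-out was CCK-8 absorbance at 450 nm, as % growth versus DMSO wells (duplicate wells). IC50 was fitted by nonlinear regression; three independent experiments.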

[10] = target: T1, Protein cereblon/Poly [ADP-ribose] polymerase 1; assay: Protac activity at CRBN/PARP1 in human MDA-MB-436 cells assessed as induction of PARP1 degradation at 30 nM incubated for 24 hrs in presence of proteasome inhibitor MG132 by Western blot analysis
[11] = Cytotoxicity against […] H9c2 cells assessed as reduction in cell viability incubated for 120 hrs by CCK-8 assay; format: cell-based; conditions: h9c2, 120 h
MDA-MB-468 = assay: Antiproliferation activity against human MDA-MB-468 assessed as cell growth inhibition incubated for 7 days by CCK-8 assay; format: functional, cell-based; conditions: time 7.0 day; summary of the method: as §3
[12] = target: T1, Protein cereblon/Poly [ADP-ribose] polymerase 1; assay: Protac activity at CRBN/PARP1 in human HCC1937 cells assessed as induction of PARP1 degradation measured after 24 hrs by Western blot analysis; format: cell-based
Summary of the method: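 The cell line was treated 24 h across a concentration range. PARP1 was measured by western blot against β-tubulin. DC50 is the average of two biologically independent experiments.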
Target sequence in this assay (P09874 whole entry): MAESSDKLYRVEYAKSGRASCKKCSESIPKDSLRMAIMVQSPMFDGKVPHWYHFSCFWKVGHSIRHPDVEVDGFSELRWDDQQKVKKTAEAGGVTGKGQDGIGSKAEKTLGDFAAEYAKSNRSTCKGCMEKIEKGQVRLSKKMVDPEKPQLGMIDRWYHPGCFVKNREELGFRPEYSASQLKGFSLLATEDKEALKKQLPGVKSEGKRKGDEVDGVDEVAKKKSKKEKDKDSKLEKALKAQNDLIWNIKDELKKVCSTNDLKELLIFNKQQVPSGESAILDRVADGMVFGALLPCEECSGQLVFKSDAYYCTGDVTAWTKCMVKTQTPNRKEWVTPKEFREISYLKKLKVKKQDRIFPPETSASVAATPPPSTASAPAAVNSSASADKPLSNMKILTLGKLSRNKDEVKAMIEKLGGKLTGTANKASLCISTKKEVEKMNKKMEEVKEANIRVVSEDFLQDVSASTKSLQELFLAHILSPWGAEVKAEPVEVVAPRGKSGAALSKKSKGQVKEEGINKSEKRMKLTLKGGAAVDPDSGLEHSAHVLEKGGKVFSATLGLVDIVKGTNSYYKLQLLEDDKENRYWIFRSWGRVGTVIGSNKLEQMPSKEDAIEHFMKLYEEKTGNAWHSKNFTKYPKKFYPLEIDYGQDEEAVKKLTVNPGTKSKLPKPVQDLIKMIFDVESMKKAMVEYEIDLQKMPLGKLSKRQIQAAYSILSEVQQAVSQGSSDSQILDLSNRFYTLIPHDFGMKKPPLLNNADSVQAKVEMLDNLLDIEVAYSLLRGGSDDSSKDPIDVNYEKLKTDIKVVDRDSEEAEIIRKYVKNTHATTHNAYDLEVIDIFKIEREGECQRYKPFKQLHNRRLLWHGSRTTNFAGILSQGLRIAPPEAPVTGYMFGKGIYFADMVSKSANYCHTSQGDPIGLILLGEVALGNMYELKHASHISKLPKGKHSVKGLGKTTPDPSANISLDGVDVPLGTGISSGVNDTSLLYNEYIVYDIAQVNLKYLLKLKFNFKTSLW
Target sequence in this assay (Q96SW2 whole entry): as the sequence (Q96SW2 whole entry partner) above

O=C(CCCCCCCCCCC(=O)N1CCN(C(=O)c2cc(Cc3n[nH]c(=O)c4ccccc34)ccc2F)CC1)NCCNc1cccc2c1C(=O)N(C1CCC(=O)NC1=O)C2=O (configuration not stated)
inactive: Activity [3] | Activity [6] | Activity [10]
384 pM: DC50 [12]
active: Activity (CAPAN-1) Dose-dependent effect | Activity (MDA-MB-436) Dose-dependent effect | Activity [2] | Activity [4] | Activity [5] | Activity (SW-620) | Activity [8] | Activity [9] | Activity (HCC1937) | Activity (MDA-MB-468)
9%: Activity [1]
Non-Toxic: Activity [7] | Activity [11]
